{"source": "ChEMBL document CHEMBL4028892", "about": "“Discovery of a 1-Methyl-3,4-dihydronaphthalene-Based Sphingosine-1-Phosphate (S1P) Receptor Agonist Ceralifimod (ONO-4641). A S1P1 and S1P5 Selective Agonist for the Treatment of Autoimmune Diseases” (J Med Chem, 2017)", "key": {"[1]": {"molecular_target": "Sphingosine 1-phosphate receptor 3 (Homo sapiens, UniProt Q99500)", "sequence (Q99500 whole entry)": "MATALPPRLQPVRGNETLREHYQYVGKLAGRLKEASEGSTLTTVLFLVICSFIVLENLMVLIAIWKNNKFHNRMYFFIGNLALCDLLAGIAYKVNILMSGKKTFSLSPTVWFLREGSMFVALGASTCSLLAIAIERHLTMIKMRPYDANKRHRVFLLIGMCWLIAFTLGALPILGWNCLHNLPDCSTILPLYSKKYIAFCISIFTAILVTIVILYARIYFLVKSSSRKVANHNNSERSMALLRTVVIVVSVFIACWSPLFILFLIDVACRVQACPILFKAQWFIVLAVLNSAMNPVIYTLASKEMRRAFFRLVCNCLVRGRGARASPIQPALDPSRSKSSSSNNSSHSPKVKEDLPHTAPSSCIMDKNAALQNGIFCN", "experiment": "Agonist activity at human S1P3 receptor expressed in CHO-K1 cells assessed as increase in S1P-stimulated calcium influx preincubated for 5 mins followed by S1P stimulation measured every 3 secs by fluorescence method", "type": "cell-based"}, "Homo sapiens": {"organism": "Homo sapiens", "experiment": "Selectivity ratio of EC50 for human S1P3 receptor to EC50 for human S1P1 receptor", "method_in_brief": "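Fura2 Ca2+ assay in CHO-K1 cells stably expressing human S1P1 or S1P3. Cells were loaded with 5 μM Fura2-AM in Ham's F12 (10% FBS, 20 mM HEPES pH 7.4, 2.5 mM probenecid) for 60 min at 37 °C, then washed. After a 30 s baseline, compound was added (0.1 nM–30 μM final, DMSO), then 100 nM S1P 5 min later. Ratio read every 3 s (ex 340/380, em 500 nm). Increase ratio (%) = B/A×100 against the DMSO-well S1P peak; EC50 taken from the concentration series; mean of ≥2 data points.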"}, "Mus musculus": {"test_system": "Mus musculus", "experiment": "Decrease in peripheral lymphocyte levels in po dosed BALB/c mouse at 24 hrs by automated hematology analyzer", "type": "functional", "method_in_brief": "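Compound given orally to 6-week-old male BALB/c mice. At 4 or 24 h, blood was taken from the abdominal aorta under ether anaesthesia and lymphocytes counted on an automated haematology analyser. Counts expressed as % of the vehicle-group mean; ED50 is the dose lowering counts to 50%. One experiment, five mice.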"}, "[2]": {"experiment": "Cmax in Crl:CD(SD) rat at 0.1 mg/kg, po by LC-MS/MS analysis", "type": "ADME, organism-based", "set-up": "dose 0.1 mg/kg, route oral", "settings": "in vivo", "method_in_brief": "(§1)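 Single intravenous or oral dose of 0.1 mg/kg to male Crl:CD(SD) rats and to monkeys. Values are means of three animals with SD.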"}, "[3]": {"experiment": "Half life in cynomolgus monkey at 0.1 mg/kg, po by LC-MS/MS analysis", "type": "ADME, organism-based, Macaca fascicularis", "settings": "in vivo", "method_in_brief": "as §1"}, "[4]": {"experiment": "Volume of distribution at steady state in cynomolgus monkey at 0.1 mg/kg, iv by LC-MS/MS analysis", "type": "ADME, organism-based, Macaca fascicularis", "settings": "in vivo, read-out: Vdss", "method_in_brief": "as §1"}, "[5]": {"experiment": "Plasma concentration in unrestrained conscious cynomolgus monkey at 100 mg/kg, po measured at 4 hrs", "type": "ADME, organism-based, Macaca fascicularis", "method_in_brief": "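Single oral dose of 1, 10 or 100 mg/kg to unrestrained conscious monkeys. Heart rate was followed from 4 to 24 h after dosing and its decrease expressed against the pretreatment value. Plasma concentration was sampled at 4 and 24 h.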"}, "Cynomolgus monkey": {"test_system": "Cynomolgus monkey", "experiment": "Decrease in peripheral lymphocyte levels in unrestrained conscious cynomolgus monkey at 0.01 to 0.03 mg/kg, po administered as single dose measured after 4 to 24 hrs by automated hematology analyzer", "type": "functional, organism-based", "settings": "Macaca fascicularis", "method_in_brief": "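Single oral doses of 0.01 and 0.03 mg/kg to monkeys. Peripheral lymphocyte counts were followed from 4 to 24 h after administration.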"}, "[6]": {"molecular_target": "Sphingosine 1-phosphate receptor 2 (Homo sapiens, UniProt O95136)", "sequence (O95136 whole entry)": "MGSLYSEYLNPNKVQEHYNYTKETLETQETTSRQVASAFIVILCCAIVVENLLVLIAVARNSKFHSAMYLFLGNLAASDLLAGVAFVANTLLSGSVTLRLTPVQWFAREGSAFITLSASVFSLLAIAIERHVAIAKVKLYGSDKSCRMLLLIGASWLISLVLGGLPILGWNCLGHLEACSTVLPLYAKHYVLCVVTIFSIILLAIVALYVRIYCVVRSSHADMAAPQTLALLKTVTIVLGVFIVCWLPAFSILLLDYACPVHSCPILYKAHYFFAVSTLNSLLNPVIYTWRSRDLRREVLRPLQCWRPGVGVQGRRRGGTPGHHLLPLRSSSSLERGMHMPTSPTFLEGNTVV", "experiment": "Displacement of [33P]-S1P from human S1P2 receptor expressed in CHO-K1 cells after 60 mins by scintillation counting method", "type": "cell-based"}, "[7]": {"molecular_target": "Sphingosine 1-phosphate receptor 1 (Homo sapiens, UniProt P21453)", "sequence (P21453 whole entry)": "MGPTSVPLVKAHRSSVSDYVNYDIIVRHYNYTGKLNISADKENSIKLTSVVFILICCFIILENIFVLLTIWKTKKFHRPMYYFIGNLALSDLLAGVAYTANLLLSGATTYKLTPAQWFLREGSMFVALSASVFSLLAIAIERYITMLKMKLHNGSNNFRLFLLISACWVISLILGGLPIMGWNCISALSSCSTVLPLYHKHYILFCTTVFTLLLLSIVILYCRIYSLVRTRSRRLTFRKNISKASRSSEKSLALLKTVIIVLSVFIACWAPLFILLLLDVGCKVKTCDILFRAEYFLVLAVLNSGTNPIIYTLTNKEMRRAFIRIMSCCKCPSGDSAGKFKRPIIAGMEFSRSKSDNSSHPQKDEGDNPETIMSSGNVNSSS", "experiment": "Downregulation of human S1P1 receptor expressed in CHO-K1 cell membranes assessed as concentration required to induce downregulation of receptor by 90% by flow cytometric method", "type": "cell-based"}}, "note": "The source made the active and inactive calls. No cut-off for these calls is given here."}
{"smiles": "CCCc1ccc(COc2ccc3c(c2)CCC(CN2CC(C(=O)O)C2)=C3C)c(OC)c1", "values": [{"measurement": "EC50", "setting": "[1]", "result": "> 30", "unit": "µM"}, {"measurement": "Ratio EC50", "setting": "Homo sapiens", "result": "> 30000"}, {"measurement": "ED50", "setting": "Mus musculus", "result": 0.029, "unit": "mg/kg"}, {"measurement": "Cmax", "setting": "[2]", "result": 7.47, "unit": "ng/mL"}, {"measurement": "half-life", "setting": "[3]", "result": 29, "unit": "h"}, {"measurement": "Vd", "setting": "[4]", "result": 2.66, "unit": "L/kg"}, {"measurement": "concentration at 4 h", "setting": "[5]", "result": 13500, "unit": "ng/mL"}, {"measurement": "Activity", "setting": "Cynomolgus monkey", "result": "Active"}, {"measurement": "Ki", "setting": "[6]", "result": "> 5.45", "unit": "µM"}, {"measurement": "Activity", "setting": "[7]", "result": 25, "unit": "nM"}]}
